The target in the test is T1, Adenosine receptor A1 (Rattus norvegicus, UniProt P25099).
T1 sequence (P25099 whole entry): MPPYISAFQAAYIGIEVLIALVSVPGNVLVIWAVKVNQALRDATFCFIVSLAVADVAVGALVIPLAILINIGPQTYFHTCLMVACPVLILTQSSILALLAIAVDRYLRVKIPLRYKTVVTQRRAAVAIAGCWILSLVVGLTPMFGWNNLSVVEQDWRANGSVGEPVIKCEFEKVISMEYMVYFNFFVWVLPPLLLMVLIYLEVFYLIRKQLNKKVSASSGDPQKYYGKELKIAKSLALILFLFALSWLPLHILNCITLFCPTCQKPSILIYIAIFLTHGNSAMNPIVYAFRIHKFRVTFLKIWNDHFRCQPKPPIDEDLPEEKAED
Put plainly: Inhibition of binding of 1 nM N6-[3H]cyclohexyladenosine to adenosine A1 receptor on rat cerebral cortical membranes. In kind it is cell membranes, Membrane. In outline:
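Displacement of 1 nM N6-[3H]cyclohexyladenosine by a range of analogue concentrations, run in triplicate in at least two separate experiments. IC50 estimated graphically for each experiment. Values are mean ± SEM of two to four experiments.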
Broadly, the Ki is the equilibrium dissociation constant of an inhibitor or competing ligand from its target. High values mean lower affinity, low ones higher affinity. Take `COC(=O)Cc1ccc(NC(=O)Cc2ccc(Nc3ncnc4c3ncn4C3O[C@H](CO)[C@@H](O)[C@H]3O)cc2)cc1` (some centres not stated): the affinity, expressed as Ki, was 2.5 nM. That is a single-digit nanomolar value. In turn, `OC[C@H]1O[C@@H](n2cnc3c(Nc4ccccc4)ncnc32)[C@H](O)[C@@H]1O` [N6-PHENYLADENOSINE] came in with an inhibition constant Ki of 3.2 nM. This Ki and that of the molecule before are within 1.5-fold of each other. Turning to `Cc1cccc(NC(=O)Cc2ccc(Nc3ncnc4c3ncn4C3O[C@H](CO)[C@@H](O)[C@H]3O)cc2)c1` (some centres not stated), the Ki is 2 nM. Against the preceding molecule, the Ki is about 1.6-fold lower.

In turn, `NNC(=O)Cc1ccc(NC(=O)Cc2ccc(Nc3ncnc4c3ncn4C3O[C@H](CO)[C@@H](O)[C@H]3O)cc2)cc1` (some centres not stated) registered a Ki of 4.5 nM.

Regarding `CCOC(=O)CNC(=O)Cc1ccc(Nc2ncnc3c2ncn3C2O[C@H](CO)[C@@H](O)[C@H]2O)cc1` (some centres not stated), the affinity, expressed as Ki, was 15 nM. `O=C(CCCCC1SCC2NC(=O)NC21)NCCNC(=O)Cc1ccc(NC(=O)Cc2ccc(Nc3ncnc4c3ncn4C3O[C@H](CO)[C@@H](O)[C@H]3O)cc2)cc1` (some centres not stated) had a Ki of 11.4 nM.

Regarding `O=C(O)Cc1ccc(Nc2ncnc3c2ncn3C2O[C@H](CO)[C@@H](O)[C@H]2O)cc1` (some centres not stated), the Ki turned out to be 210 nM. In turn, `O=C(Cc1ccc(Nc2ncnc3c2ncn3C2O[C@H](CO)[C@@H](O)[C@H]2O)cc1)Nc1ccc(C(F)(F)F)cc1` (some centres not stated) yielded a Ki of 3.3 nM. This Ki is about 64-fold lower than that of the molecule before.

`Cc1ccccc1NC(=O)Cc1ccc(Nc2ncnc3c2ncn3C2O[C@H](CO)[C@@H](O)[C@H]2O)cc1` (some centres not stated) yielded a Ki of 6.8 nM. Molecule `CC(=O)NCCNC(=O)Cc1ccc(NC(=O)Cc2ccc(Nc3ncnc4c3ncn4C3O[C@H](CO)[C@@H](O)[C@H]3O)cc2)cc1` (some centres not stated) yielded a Ki of 9.3 nM. The molecule `Cc1ccc(NC(=O)Cc2ccc(Nc3ncnc4c3ncn4C3O[C@H](CO)[C@@H](O)[C@H]3O)cc2)cc1` (some centres not stated) returned a Ki of 1.7 nM. Molecule `CNC(=O)CNC(=O)C(Cc1ccc(NC(=O)Cc2ccc(Nc3ncnc4c3ncn4C3O[C@H](CO)[C@@H](O)[C@H]3O)cc2)cc1)NC(=O)OC(C)(C)C` (some centres not stated) yielded an inhibitory constant (Ki) of 13 nM.

Molecule `Cc1ccc(Nc2ncnc3c2ncn3C2O[C@H](CO)[C@@H](O)[C@H]2O)cc1` (some centres not stated) yielded a Ki of 2.5 nM. As for `COC(=O)C(Cc1ccc(NC(=O)Cc2ccc(Nc3ncnc4c3ncn4C3O[C@H](CO)[C@@H](O)[C@H]3O)cc2)cc1)NC(=O)C(F)(F)F` (some centres not stated), the Ki was 18 nM. This Ki is about 7.2-fold higher than that of the molecule before.

As for `COc1ccc(Nc2ncnc3c2ncn3[C@@H]2O[C@H](CO)[C@@H](O)[C@H]2O)cc1`, the inhibition constant (Ki) worked out at 2.3 nM.

`CNC(=O)Cc1ccc(NC(=O)Cc2ccc(Nc3ncnc4c3ncn4C3O[C@H](CO)[C@@H](O)[C@H]3O)cc2)cc1` (some centres not stated) came in with a Ki of 6.7 nM. Compared with the last molecule, the Ki is about 2.9-fold higher. In turn, `O=C(CCc1ccc(O)cc1)NCCNC(=O)Cc1ccc(NC(=O)Cc2ccc(Nc3ncnc4c3ncn4C3O[C@H](CO)[C@@H](O)[C@H]3O)cc2)cc1` (some centres not stated) showed an inhibitory constant (Ki) of 4.5 nM. The Ki values of the last two molecules are within 1.5-fold of each other.

The values above are taken from ChEMBL document CHEMBL1123049, “Functionalized congeners of adenosine: preparation of analogues with high affinity for A1-adenosine receptors” (J Med Chem, 1985).
